# Experimental data: ChEMBL document CHEMBL1146929, “Biological evaluation of a multi-targeted small molecule inhibitor of tumor-induced angiogenesis” (Bioorg Med Chem Lett, 2006)
# What was measured:
# [1] = AUC in Wistar rat at 200 mg/kg, po; type: ADME, organism-based; set-up: dose 200 mg/kg, route oral; details: plasma
# Outline: (§1)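 Single doses given iv and orally. Mice (athymic nude) received 10 mg/kg iv, with bleeds at 1, 5, 15, 30 min and 1-24 h, and 50 or 200 mg/kg po, with bleeds at 5 min-24 h. Wistar rats received 5 mg/kg iv through a femoral arterial catheter, with jugular bleeds to 24 h, and 50 or 200 mg/kg po, with bleeds to 48 h. The iv vehicle was 2% DMA/10% PEG400/88% of 40% HPBCD and the oral vehicle 2% Klucel LF/0.1% Tween 80. EDTA plasma was assayed by LC-MS/MS against a calibration of 1-2000 ng/mL.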
# [2] = AUC in nude mice at 50 mg/kg, po; type: ADME, organism-based; set-up: dose 50 mg/kg, route oral; details: mouse, plasma; outline: as §1
# [3] = target: Protein kinase C alpha type (Homo sapiens, UniProt P17252); assay: Inhibitory activity against PKC alpha
# Outline: (§2)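 IMAP homogeneous fluorescence-polarisation kinase assay: phosphorylated fluorescent peptide substrate binds immobilised metal beads, read as kinase activity. Reactions run at ATP three times the Km for each enzyme.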
# [4] = Volume of distribution in Wistar rat at 5 mg/kg, iv; type: ADME, organism-based; set-up: dose 5 mg/kg, route intravenous; details: in vivo, read-out: Vdss; outline: as §1
# [5] = AUC in nude mice at 200 mg/kg, po; type: ADME, organism-based; set-up: dose 200 mg/kg, route oral; details: mouse, plasma; outline: as §1
# HCT-116 = assay: Antiproliferative activity against HCT116 by MTT assay; type: functional, cell-based; details: Homo sapiens
# Outline: (§3)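 Exponentially growing HCT116 or H460a tumor cells were plated and held overnight at 37 C before compound was added. Proliferation was read as MTT formazan formation during a 2.5 h incubation 6 days after plating. IC50 came from a single experiment run in duplicate.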
# [6] = Half life in Wistar rat at 50 mg/kg, po; type: ADME, organism-based; set-up: dose 50 mg/kg, route oral; details: in vivo; outline: as §1
# Mus musculus [7] = assay: Inhibition of tumor growth in nude mice implanted with H460a cells at 200 mg/kg, po after 28 days; type: functional; details: 672 h
# NCI-H460 = assay: Antiproliferative activity against H460a by MTT assay; type: functional, cell-based; details: Homo sapiens; outline: as §3
# [8] = AUC in Wistar rat at 50 mg/kg, po; type: ADME, organism-based; set-up: dose 50 mg/kg, route oral; details: plasma; outline: as §1
# [9] = target: cAMP-dependent protein kinase (PKA) (Homo sapiens, UniProt P22694+P17612+P22612); assay: Inhibitory activity against PKA; type: protein assay
# Outline: (§4)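 IMAP fluorescence-polarization kinase assay: phosphorylated fluorescent peptide substrate binds immobilized metal beads, giving a measure of kinase activity. Reactions were run with ATP at three times the Km of each kinase.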
# [10] = Clearance in nude mice at 10 mg/kg, iv; type: ADME, organism-based; set-up: dose 10 mg/kg, route intravenous; details: mouse, in vivo; outline: as §1
# [11] = Half life in nude mice at 10 mg/kg, iv; type: ADME, organism-based; set-up: dose 10 mg/kg, route intravenous; details: mouse, in vivo; outline: as §1
# [12] = target: Platelet-derived growth factor receptor (Homo sapiens, UniProt P09619+P16234); assay: Inhibitory activity against recombinant human PDGFR; type: protein-complex assay
# [13] = AUC in Wistar rat at 5 mg/kg, iv; type: ADME, organism-based; set-up: dose 5 mg/kg, route intravenous; details: plasma; outline: as §1
# [14] = Half life in Wistar rat at 5 mg/kg, iv; type: ADME, organism-based; set-up: dose 5 mg/kg, route intravenous; details: in vivo; outline: as §1
# [15] = target: T1, Serine/threonine-protein kinase Sgk1 (Homo sapiens, UniProt O00141); assay: Inhibitory activity against SGK; outline: as §4
# T1 sequence (O00141 whole entry): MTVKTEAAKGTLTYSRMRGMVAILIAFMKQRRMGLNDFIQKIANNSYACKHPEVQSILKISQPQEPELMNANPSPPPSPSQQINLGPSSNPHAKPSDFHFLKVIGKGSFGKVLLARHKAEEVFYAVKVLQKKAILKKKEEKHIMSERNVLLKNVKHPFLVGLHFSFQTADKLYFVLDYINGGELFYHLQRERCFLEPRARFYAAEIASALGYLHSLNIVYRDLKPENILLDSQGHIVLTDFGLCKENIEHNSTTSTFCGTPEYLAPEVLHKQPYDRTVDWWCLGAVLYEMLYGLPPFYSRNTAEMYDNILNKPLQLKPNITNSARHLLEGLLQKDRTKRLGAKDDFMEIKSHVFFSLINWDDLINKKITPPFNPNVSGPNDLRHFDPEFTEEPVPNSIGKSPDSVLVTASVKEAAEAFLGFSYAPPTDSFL
# [16] = target: Protein kinase C delta type (Homo sapiens, UniProt Q05655); assay: Inhibitory activity against PKC delta; outline: as §4
# Chain of Protein kinase C delta type (Q05655 whole entry): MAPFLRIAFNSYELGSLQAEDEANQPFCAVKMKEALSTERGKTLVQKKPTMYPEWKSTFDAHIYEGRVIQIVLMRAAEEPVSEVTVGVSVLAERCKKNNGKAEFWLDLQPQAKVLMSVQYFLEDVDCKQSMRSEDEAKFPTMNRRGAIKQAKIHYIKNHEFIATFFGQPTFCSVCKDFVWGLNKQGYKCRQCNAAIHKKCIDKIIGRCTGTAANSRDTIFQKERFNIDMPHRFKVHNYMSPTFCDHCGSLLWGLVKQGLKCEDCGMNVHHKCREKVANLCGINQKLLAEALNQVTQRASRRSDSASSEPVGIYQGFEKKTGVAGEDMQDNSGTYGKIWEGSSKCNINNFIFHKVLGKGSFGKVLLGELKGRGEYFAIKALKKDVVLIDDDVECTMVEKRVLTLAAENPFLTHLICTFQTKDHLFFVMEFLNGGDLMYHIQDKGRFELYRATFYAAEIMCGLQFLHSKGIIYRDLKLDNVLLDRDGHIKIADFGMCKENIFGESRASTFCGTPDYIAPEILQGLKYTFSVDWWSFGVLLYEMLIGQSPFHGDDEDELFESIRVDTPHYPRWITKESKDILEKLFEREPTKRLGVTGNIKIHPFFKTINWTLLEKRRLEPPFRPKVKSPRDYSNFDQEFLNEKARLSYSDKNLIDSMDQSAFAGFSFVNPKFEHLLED
# [17] = Half life in nude mice at 200 mg/kg, po; type: ADME, organism-based; set-up: dose 200 mg/kg, route oral; details: mouse, in vivo; outline: as §1
# HUVEC [18] = assay: Inhibitory activity against VEGF-induced proliferation of HUVEC cells; type: functional, cell-based; details: Homo sapiens
# Outline: (§5)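 HUVECs were grown to subconfluence, serum-starved for 24 h, then given compound for 2 h before stimulation with 20 ng/mL VEGF or 5 ng/mL bFGF. BrdU label was added after 20 h with compound. Incorporation was read 4 h later with a peroxidase anti-BrdU antibody and colorimetric detection. IC50 came from a single experiment in duplicate.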
# [19] = Cmax in Wistar rat at 50 mg/kg, po; type: ADME, organism-based; set-up: dose 50 mg/kg, route oral; details: in vivo; outline: as §1
# Mus musculus [20] = assay: Inhibition of tumor growth in nude mice implanted with H460a cells at 100 mg/kg, po after 28 days; type: functional; details: 672 h
# [21] = target: Mitogen-activated protein kinase 1 (Homo sapiens, UniProt P28482); assay: Inhibitory activity against Erk2; outline: as §2
# Chain of Mitogen-activated protein kinase 1 (P28482 whole entry): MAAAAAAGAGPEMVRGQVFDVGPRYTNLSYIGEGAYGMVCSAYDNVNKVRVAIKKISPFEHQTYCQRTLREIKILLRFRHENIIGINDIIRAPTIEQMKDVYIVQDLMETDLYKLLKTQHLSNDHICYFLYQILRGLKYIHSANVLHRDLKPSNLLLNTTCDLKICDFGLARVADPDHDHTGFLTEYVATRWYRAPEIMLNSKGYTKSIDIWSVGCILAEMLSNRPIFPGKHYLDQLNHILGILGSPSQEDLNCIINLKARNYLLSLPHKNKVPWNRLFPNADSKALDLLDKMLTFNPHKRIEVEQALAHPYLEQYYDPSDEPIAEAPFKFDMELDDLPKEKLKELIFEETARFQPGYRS
# [22] = target: Cyclin-dependent kinase 1/cyclin B (Homo sapiens, UniProt P06493); assay: Inhibition of CDK1/cyclinB; type: protein-complex assay; outline: as §4
# [23] = Cmax in nude mice at 200 mg/kg, po; type: ADME, organism-based; set-up: dose 200 mg/kg, route oral; details: mouse, in vivo; outline: as §1
# [24] = Half life in nude mice at 50 mg/kg, po; type: ADME, organism-based; set-up: dose 50 mg/kg, route oral; details: mouse, in vivo; outline: as §1
# [25] = target: RAC-alpha serine/threonine-protein kinase (Homo sapiens, UniProt P31749); assay: Inhibitory activity against AKT; outline: as §4
# Chain of RAC-alpha serine/threonine-protein kinase (P31749 whole entry): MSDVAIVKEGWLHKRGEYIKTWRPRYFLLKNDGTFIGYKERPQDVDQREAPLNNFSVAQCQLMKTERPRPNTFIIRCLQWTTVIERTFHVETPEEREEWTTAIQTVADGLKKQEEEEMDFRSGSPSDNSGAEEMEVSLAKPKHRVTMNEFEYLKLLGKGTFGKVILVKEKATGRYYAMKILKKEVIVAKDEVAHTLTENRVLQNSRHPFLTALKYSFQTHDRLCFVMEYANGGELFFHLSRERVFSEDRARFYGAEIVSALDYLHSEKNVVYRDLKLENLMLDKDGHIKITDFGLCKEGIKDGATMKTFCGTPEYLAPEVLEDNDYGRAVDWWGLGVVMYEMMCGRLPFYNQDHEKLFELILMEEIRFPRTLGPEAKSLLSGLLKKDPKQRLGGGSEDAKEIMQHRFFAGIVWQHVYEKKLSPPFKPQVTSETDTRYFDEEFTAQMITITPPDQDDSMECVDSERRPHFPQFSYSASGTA
# [26] = Cmax in nude mice at 50 mg/kg, po; type: ADME, organism-based; set-up: dose 50 mg/kg, route oral; details: mouse, in vivo; outline: as §1
# [27] = Cmax in Wistar rat at 200 mg/kg, po; type: ADME, organism-based; set-up: dose 200 mg/kg, route oral; details: in vivo; outline: as §1
# [28] = target: Vascular endothelial growth factor receptor 2 (Homo sapiens, UniProt P35968); assay: Inhibitory activity against recombinant human KDR
# Chain of Vascular endothelial growth factor receptor 2 (P35968 whole entry): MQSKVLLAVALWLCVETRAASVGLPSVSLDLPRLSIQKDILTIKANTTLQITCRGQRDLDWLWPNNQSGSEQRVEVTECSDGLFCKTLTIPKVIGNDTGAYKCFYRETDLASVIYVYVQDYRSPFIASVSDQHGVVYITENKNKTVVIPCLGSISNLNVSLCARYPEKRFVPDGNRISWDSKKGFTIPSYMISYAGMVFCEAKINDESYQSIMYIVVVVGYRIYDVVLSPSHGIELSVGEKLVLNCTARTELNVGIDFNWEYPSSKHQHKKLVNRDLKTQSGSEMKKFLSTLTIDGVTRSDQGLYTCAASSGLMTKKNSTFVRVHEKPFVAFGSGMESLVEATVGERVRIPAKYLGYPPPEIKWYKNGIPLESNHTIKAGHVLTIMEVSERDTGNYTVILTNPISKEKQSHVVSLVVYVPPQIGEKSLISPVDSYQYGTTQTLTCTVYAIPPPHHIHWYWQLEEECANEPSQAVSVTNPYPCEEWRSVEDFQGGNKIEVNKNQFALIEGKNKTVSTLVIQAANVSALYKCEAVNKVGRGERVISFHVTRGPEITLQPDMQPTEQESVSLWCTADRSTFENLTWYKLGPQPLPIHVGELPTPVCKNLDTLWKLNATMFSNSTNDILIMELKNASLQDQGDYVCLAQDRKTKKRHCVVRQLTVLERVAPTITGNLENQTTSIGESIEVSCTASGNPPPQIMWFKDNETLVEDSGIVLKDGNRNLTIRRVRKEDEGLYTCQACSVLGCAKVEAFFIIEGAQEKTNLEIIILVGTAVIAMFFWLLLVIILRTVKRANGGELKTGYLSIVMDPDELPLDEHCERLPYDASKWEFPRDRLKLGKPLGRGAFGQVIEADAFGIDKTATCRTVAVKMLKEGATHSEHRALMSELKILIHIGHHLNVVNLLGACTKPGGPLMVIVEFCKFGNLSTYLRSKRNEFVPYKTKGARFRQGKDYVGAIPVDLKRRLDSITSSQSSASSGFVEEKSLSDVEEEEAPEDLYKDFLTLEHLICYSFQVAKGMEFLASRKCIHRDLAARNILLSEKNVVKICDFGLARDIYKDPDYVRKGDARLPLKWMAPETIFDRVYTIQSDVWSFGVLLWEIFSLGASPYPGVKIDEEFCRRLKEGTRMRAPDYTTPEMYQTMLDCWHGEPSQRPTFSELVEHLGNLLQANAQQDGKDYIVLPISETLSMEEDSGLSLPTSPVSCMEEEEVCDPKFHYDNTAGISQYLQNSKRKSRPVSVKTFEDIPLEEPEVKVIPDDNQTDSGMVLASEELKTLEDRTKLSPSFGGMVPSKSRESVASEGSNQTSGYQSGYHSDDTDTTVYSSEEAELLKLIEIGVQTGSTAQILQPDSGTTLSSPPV
# [29] = AUC in nude mice at 10 mg/kg, iv; type: ADME, organism-based; set-up: dose 10 mg/kg, route intravenous; details: mouse, plasma; outline: as §1
# Mus musculus [30] = assay: Inhibition of VEGF-induced corneal angiogenesis in C57/BL6 mice at 200 mg/kg, po after 7 days; type: functional; details: C57/BL6, Cornea, 168 h
# Outline: (§6)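 VEGF-containing pellets were implanted in the cornea of C57/BL6 mice. Cohorts were dosed orally bid at 12.5, 50 or 200 mg/kg for 7 days, after which the area of corneal angiogenesis (mm2) was quantified against vehicle. Body weight was monitored throughout.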
# [31] = Clearance in Wistar rat at 5 mg/kg, iv; type: ADME, organism-based; set-up: dose 5 mg/kg, route intravenous; details: in vivo; outline: as §1
# HUVEC [32] = assay: Inhibitory activity against bFGF-induced proliferation of HUVEC cells; type: functional, cell-based; details: Homo sapiens; outline: as §5
# Ephrin type-B receptor 3 = target: T2, Ephrin type-B receptor 3 (Homo sapiens, UniProt P54753); assay: Inhibitory activity against EphB3; outline: as §4
# T2 sequence (P54753 whole entry): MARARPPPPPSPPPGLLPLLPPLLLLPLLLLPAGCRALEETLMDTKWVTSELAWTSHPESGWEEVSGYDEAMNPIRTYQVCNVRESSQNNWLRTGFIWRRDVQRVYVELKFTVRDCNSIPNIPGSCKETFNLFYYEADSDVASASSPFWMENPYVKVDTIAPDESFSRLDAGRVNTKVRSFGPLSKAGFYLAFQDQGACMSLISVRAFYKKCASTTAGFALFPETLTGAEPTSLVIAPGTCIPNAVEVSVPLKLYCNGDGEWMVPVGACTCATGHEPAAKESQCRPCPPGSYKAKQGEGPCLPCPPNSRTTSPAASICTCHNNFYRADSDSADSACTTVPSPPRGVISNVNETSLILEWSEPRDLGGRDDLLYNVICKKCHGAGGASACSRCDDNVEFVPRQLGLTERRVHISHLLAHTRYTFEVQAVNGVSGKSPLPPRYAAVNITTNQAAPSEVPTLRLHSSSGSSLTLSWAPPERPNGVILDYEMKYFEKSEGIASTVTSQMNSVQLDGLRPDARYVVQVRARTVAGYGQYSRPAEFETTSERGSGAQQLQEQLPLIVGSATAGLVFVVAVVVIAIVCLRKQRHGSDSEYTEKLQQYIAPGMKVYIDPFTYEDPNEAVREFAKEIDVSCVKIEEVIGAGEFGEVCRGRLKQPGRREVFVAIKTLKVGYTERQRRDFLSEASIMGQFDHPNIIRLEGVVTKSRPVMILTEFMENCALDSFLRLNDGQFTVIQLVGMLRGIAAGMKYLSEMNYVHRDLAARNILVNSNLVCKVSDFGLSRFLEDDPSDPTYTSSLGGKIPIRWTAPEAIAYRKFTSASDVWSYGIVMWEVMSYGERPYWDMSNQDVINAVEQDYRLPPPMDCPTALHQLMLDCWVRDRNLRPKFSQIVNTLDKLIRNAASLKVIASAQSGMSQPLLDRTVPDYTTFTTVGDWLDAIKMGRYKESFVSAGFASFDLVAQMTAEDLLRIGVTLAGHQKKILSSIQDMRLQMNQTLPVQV
# Mus musculus [33] = assay: Inhibition of VEGF-induced corneal angiogenesis in C57/BL6 mice at 50 mg/kg, po after 7 days; type: functional; details: C57/BL6, Cornea, 168 h; outline: as §6
# [34] = Volume of distribution in nude mice at 10 mg/kg, iv; type: ADME, organism-based; set-up: dose 10 mg/kg, route intravenous; details: mouse, in vivo, read-out: Vdss; outline: as §1
# Mus musculus [35] = assay: Inhibition of tumor growth in nude mice implanted with H460a cells at 50 mg/kg, po after 28 days; type: functional; details: 672 h
# [36] = Half life in Wistar rat at 200 mg/kg, po; type: ADME, organism-based; set-up: dose 200 mg/kg, route oral; details: in vivo; outline: as §1
smiles,measurement,setting,value
"COc1ccc(N2Cc3cnc(Nc4ccc(F)cc4)nc3N(C3CC[C@@H](O)C3)C2=O)cc1 (single isomer, unassigned)",AUC,[1],285 µg·h/mL
same,AUC,[2],96500 ng·h/mL
same,IC50,[3],> 125 µM
same,Vd,[4],3.7 L/kg
same,AUC,[5],260 µg·h/mL
same,IC50,HCT-116,3000 nM
same,half-life,[6],300 min
same,inhibition in vivo at 200 mg/kg,Mus musculus [7],95%
same,IC50,NCI-H460,2500 nM
same,AUC,[8],40900 ng·h/mL
same,IC50,[9],9.01 µM
same,clearance,[10],13.8 mL/min/kg
same,half-life,[11],120 min
same,IC50,[12],83 nM
same,AUC,[13],2770 ng·h/mL
same,half-life,[14],258 min
same,IC50,[15],> 125 µM
same,IC50,[16],> 125 µM
same,half-life,[17],102 min
same,IC50,HUVEC [18],35 nM
same,Cmax,[19],3160 ng/mL
same,inhibition in vivo at 100 mg/kg,Mus musculus [20],87%
same,IC50,[21],12.6 µM
same,IC50,[22],> 125 µM
same,Cmax,[23],82.6 µg/mL
same,half-life,[24],114 min
same,IC50,[25],> 125 µM
same,Cmax,[26],29100 ng/mL
same,Cmax,[27],10300 ng/mL
same,IC50,[28],50 nM
same,AUC,[29],12100 ng·h/mL
same,inhibition in vivo at 200 mg/kg,Mus musculus [30],91%
same,clearance,[31],32.5 mL/min/kg
same,IC50,HUVEC [32],149 nM
same,IC50,Ephrin type-B receptor 3,1250 nM
same,inhibition in vivo at 50 mg/kg,Mus musculus [33],67%
same,Vd,[34],1.9 L/kg
same,inhibition in vivo at 50 mg/kg,Mus musculus [35],78%
same,half-life,[36],468 min
